In ChEMBL document CHEMBL2407009, “Rotenoids from Boerhaavia diffusa as potential anti-inflammatory agents” (J Nat Prod, 2013):

How the values were obtained:
Ovis aries = species: Ovis aries; assay: Selectivity ratio of IC50 for ovine COX1 to IC50 for ovine COX2
How it was run: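 Ratio of COX-1 IC50 to COX-2 IC50. Both IC50s come from concentration−inhibition curves in the ovine enzyme kit assay, with PGF2α (from SnCl2 reduction of PGH2) measured by enzyme immunoassay.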

[1] = target: T1, Prostaglandin G/H synthase 2 (Ovis aries, UniProt P79208); assay: Inhibition of ovine COX2 assessed as PGF2alpha production by reduction of PGH2 with stannous chloride by enzyme immunoassay
T1 sequence (P79208 whole entry): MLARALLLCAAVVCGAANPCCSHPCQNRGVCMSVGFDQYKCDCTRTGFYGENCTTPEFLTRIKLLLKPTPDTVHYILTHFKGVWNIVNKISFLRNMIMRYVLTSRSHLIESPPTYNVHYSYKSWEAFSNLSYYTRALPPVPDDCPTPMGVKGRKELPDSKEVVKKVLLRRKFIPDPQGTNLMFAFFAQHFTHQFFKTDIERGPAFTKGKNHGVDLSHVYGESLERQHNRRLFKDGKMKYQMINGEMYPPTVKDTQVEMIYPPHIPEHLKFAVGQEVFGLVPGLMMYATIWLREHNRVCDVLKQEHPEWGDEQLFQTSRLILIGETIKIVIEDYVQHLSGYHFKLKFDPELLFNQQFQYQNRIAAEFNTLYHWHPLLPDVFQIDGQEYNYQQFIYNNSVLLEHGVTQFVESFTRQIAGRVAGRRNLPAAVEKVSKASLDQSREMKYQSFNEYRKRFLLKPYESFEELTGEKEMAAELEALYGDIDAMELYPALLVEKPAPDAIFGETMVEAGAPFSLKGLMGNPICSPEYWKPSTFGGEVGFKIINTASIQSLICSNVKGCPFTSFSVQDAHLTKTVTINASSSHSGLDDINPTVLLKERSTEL
How it was run: (§1)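 Ovine COX-1 or COX-2 from screening kit used per manufacturer; arachidonic acid substrate, PGH2 reduced by SnCl2 to PGF2α and read by enzyme immunoassay. DMSO stock solutions. Percent inhibition relative to control incubations; IC50 obtained from concentration−inhibition response curves. Means ± SEM, n = 2−3.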

[2] = target: T2, Prostaglandin G/H synthase 1 (Ovis aries, UniProt P05979); assay: Inhibition of ovine COX1 assessed as PGF2alpha production by reduction of PGH2 with stannous chloride by enzyme immunoassay; how it was run: as §1
T2 sequence (P05979 whole entry): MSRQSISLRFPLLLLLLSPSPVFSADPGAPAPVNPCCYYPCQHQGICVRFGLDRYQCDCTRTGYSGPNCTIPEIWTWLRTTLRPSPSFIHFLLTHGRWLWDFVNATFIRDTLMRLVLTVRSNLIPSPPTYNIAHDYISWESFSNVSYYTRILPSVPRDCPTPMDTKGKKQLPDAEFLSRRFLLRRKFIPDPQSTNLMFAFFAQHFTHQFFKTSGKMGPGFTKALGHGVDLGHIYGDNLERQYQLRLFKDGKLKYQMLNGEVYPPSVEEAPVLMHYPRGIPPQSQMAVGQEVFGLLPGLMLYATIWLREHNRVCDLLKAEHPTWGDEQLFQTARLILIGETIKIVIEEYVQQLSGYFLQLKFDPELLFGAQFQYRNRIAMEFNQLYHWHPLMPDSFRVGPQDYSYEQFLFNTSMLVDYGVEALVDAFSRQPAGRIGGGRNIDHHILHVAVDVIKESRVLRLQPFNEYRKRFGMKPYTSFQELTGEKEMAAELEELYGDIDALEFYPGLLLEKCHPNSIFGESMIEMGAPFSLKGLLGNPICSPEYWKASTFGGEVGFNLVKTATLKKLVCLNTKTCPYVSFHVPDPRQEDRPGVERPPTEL

[3] = target: T3, Prostaglandin G/H synthase 1 (Ovis aries) (UniProt P05979); assay: Inhibition of ovine COX1 assessed as PGF2alpha production by reduction of PGH2 with stannous chloride at 40 uM by enzyme immunoassay relative to control
T3 sequence (whole entry): T2 sequence (P05979 whole entry)
How it was run: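 Ovine COX inhibitor screening kit run per manufacturer. Enzyme converts arachidonic acid to PGH2, which SnCl2 reduces to PGF2α, quantified by enzyme immunoassay. DMSO stocks; final test concentration 40 μM. Percent inhibition calculated against control incubations. Means ± SEM, n = 2−3.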

Rattus norvegicus [4] = assay: Antiinflammatory activity in Sprague-Dawley rat assessed as inhibition of carrageenan-induced paw edema at 50 mg/kg, po administered 1 hr before carrageenan challenge measured after 5 hrs relative to control; format: functional
How it was run: (§2)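 Female Sprague-Dawley rats (160−180 g), fasted overnight, six per group. Samples suspended in freshly prepared 0.5% hydroxypropyl methyl cellulose, given orally; control group received vehicle (normal saline). 1 h after dosing, 100 μL of 1% carrageenan in saline injected subcutaneously into left hind paw. Paw volume read by plethysmometer before and at 3 and 5 h; edema = final minus basal volume. Mean ± SEM, one-way ANOVA with Dunnett's test versus control.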

Rattus norvegicus [5] = assay: Antiinflammatory activity in Sprague-Dawley rat assessed as inhibition of carrageenan-induced paw edema at 50 mg/kg, po administered 1 hr before carrageenan challenge measured after 3 hrs relative to control; format: functional; how it was run: as §2
Rattus norvegicus [6] = assay: Antiinflammatory activity in Sprague-Dawley rat assessed as inhibition of carrageenan-induced paw edema at 100 mg/kg, po administered 1 hr before carrageenan challenge measured after 5 hrs relative to control; format: functional; how it was run: as §2
Rattus norvegicus [7] = assay: Antiinflammatory activity in Sprague-Dawley rat assessed as inhibition of carrageenan-induced paw edema at 100 mg/kg, po administered 1 hr before carrageenan challenge measured after 3 hrs relative to control; format: functional; how it was run: as §2

COc1c(O)c(C)c(O)c2c(=O)c3c(oc12)C(OC)Oc1ccccc1-3 (racemic)
Ratio IC50 (Ovis aries): 1.09 | IC50 [1]: 31.4 µM | IC50 [2]: 33.1 µM

COc1c(O)c(C)c(O)c2c(=O)c3c(oc12)C(O)Oc1ccccc1-3 (racemic)
IC50 [2]: 25.9 µM

O=c1c2c(oc3cc(O)cc(O)c13)C(O)Oc1cc(O)ccc1-2 (racemic)
Ratio IC50 (Ovis aries): 0.79 | IC50 [1]: 25.5 µM | IC50 [2]: 21.7 µM

COC1Oc2ccccc2-c2c1oc1cc(O)cc(O)c1c2=O (racemic)
inhibition [3]: 59.4%

COc1cc(O)c2c(=O)c3c(oc2c1)C(O)Oc1c(O)cccc1-3 (racemic)
inhibition [3]: 59.9%

COc1cc(O)c2c(c1)O[C@@H]1COc3c(O)cccc3[C@@]1(O)C2=O (relative stereo)
inhibition [3]: 47.2%

COC1Oc2ccccc2-c2c1oc1cc(O)c(C)c(O)c1c2=O (centres undefined) [BOERAVINONE A]
IC50 [2]: 32.9 µM

Cc1c(O)cc2oc3c(c(=O)c2c1O)-c1ccccc1OC3O (centres undefined) [BOERAVINONE B]
inhibition in vivo at 50 mg/kg (Rattus norvegicus [4]): 56.7% | IC50 [2]: 25 µM | inhibition in vivo at 50 mg/kg (Rattus norvegicus [5]): 48.3%

Cc1c(O)cc2oc3c(c(=O)c2c1O)-c1ccc(O)cc1OC3O (centres undefined) [BOERAVINONE E]
IC50 [2]: 23.9 µM

CC(C)Cc1ccc(C(C)C(=O)O)cc1 (centres undefined) [IBUPROFEN]
inhibition in vivo at 100 mg/kg (Rattus norvegicus [6]): 50.4% | inhibition in vivo at 100 mg/kg (Rattus norvegicus [7]): 42.7% | inhibition in vivo at 50 mg/kg (Rattus norvegicus [4]): 43.5% | inhibition in vivo at 50 mg/kg (Rattus norvegicus [5]): 35.8%
